Only some compounds are listed: those with a hit (about 1.5% of all), similar ones and a draw of the others.
APJ agonist: activates the human apelin receptor APJ. 0.11% of 330,000 active. CHO-K1 APJ PathHunter beta-arrestin, luminescence; 0% DMSO wells, 100% apelin. AID 2520. activation, % at 20 µM. P35414;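 active = activation more than six SD over the plate average, tested at 20 µM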;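 note: 0% = DMSO alone and 100% = apelin-13 at 10 nM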
Target sequence (P35414 whole entry, looked up): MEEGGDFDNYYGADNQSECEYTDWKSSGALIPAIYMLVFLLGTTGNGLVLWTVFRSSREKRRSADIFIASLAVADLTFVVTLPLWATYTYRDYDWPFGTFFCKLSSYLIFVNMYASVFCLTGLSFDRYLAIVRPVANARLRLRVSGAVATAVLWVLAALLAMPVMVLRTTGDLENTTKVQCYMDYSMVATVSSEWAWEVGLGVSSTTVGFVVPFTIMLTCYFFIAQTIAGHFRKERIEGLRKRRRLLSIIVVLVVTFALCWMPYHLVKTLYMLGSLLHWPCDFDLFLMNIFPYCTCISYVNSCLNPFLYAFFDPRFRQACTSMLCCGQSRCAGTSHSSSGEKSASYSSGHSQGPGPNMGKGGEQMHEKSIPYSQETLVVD
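Assay system – PathHunter CHO-K1 APJ (AGTRL-1) beta-arrestin reporter cells · Compound – one dose, 20 µM compound, 1% DMSO · Timing – compound 90 min 25 °C, reagent 1 h · Measured by – luminescence from split beta-galactosidase complementation, Galacton Star/Emerald II substrate · Measure – beta-arrestin recruitment to APJ as agonist activity, luminescent signal · Benchmarks – DMSO vs Apelin-13 10 nM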
EBI2 antag: blocks human EBI2 receptor beta-arrestin signaling | P32249 | EBI2 beta-arrestin recruitment, luminescence, 7a,25-OHC stimulated | inhibition, % at 5 µM | 0.81% of 360,000 active | AID 651636; in the data active = inhibition above about 38%;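 note: enzyme fragment complementation signal reports receptor beta-arrestin coupling in cells; 0% = agonist plus DMSO wells and 100% = wells without agonist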
Target sequence (P32249 whole entry, looked up, the tested form may be a part): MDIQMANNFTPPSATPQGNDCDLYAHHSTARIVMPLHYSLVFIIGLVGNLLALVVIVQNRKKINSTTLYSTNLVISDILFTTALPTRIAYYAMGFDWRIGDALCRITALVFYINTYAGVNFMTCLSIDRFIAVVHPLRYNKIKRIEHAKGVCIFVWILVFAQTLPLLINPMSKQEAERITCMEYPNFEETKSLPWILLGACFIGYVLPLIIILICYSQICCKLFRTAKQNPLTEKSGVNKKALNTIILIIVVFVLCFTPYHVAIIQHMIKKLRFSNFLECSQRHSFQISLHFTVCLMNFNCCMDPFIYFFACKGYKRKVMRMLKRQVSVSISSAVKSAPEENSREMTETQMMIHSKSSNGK
CXCR6 block: CXCR6 (human) receptor inhibition; AID 602244; 0.36% of 360,000 active; O00574; inhibition, % at 20 µM; CHO-K1 PathHunter CXCR6 beta-arrestin, luminescence; in the data active = inhibition above about 34%, passing the limit was not always enough;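 note: antagonist mode with CXCL16 agonist at 10 nM final; 0% = 10 nM CXCL16 with DMSO and 100% = unstimulated wells without agonist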
CCR6 antagonist: antagonists of human CCR6 receptor | P51684 | CHO-K1 CCR6 PathHunter beta-arrestin, luminescence, CCL20-stimulated | inhibition, % at 20 µM | 0.49% of 340,000 active;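 active = compounds whose inhibition of the agonist-driven luminescence signal at 20 µM reaches about 50%, limit read from the data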;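 note: cells stimulated with CCL20 at 14 nM final; plate controls were DMSO with CCL20 for no effect and DMSO without agonist for full effect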
APJ antag: antagonists of human APJ apelin receptor | P35414 | CHO-K1 APJ beta-arrestin complementation, luminescence | inhibition, % at 20 µM | 0.32% of 330,000 active;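 active = inhibition above about 40% at 20 µM, limit read from the data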;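 note: cells challenged with 10 nM apelin-13 agonist together with compound; plate controls were apelin-13 plus DMSO wells for no effect and DMSO wells lacking apelin-13 for full effect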
EBI2 conf: confirmation of human EBI2 receptor antagonists; shares compounds with EBI2 antag; EBI2 beta-arrestin luminescence, 7a,25-OHC antagonism; inhibition, % at 5 µM; AID 651997; 29% of 2,400 active;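 active = inhibition of at least 50%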
EBI2 ag: activates EBI2, counter-screen for EBI2 antagonists | 2,400 tested, under 10 active | EBI2-expressing cells, agonist mode, luminescence, 60 min; 0% vehicle, 100% 7α,25-dihydroxycholesterol control | activation, % at 5 µM | shares compounds with EBI2 antag;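 active = activation of at least 50%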
bGal counter: beta-galactosidase inhibition counter-screen; shares compounds with EBI2 antag; purified beta-galactosidase, luminescent Galacton Star, 15 min; inhibition, % at 5 µM; 1% of 2,400 active;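 active = replicate-average signal at least 3 plate SD below neutral wells, shown as high inhibition, flagging enzyme-inhibiting false positives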;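 note: 0% = DMSO wells with enzyme and 100% = wells lacking enzyme; higher means stronger loss of beta-gal luminescence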
* = called active by the depositor; . = no result given.

SMILES | APJ agonist | EBI2 antag | CXCR6 block | CCR6 antagonist | APJ antag | EBI2 conf | EBI2 ag | bGal counter
CCc1nc2ccc(C(=O)NCCOc3ccc(OC)cc3)cn2c1N(C)C(=O)COc1ccccc1 | . | 52.8* | -2.7 | . | . | 35.0 | 0.8 | -1.1
COc1ccc(OCc2nnc(SCC(=O)N3C(C)CCCC3C)o2)cc1 (stereo not drawn) | -3.6 | 46.1* | -4.6 | 20.7 | 2.7 | 24.1 | 0.8 | 6.6
COc1ccc(C(=O)NCCc2nnc3ccc(SCC(=O)NCc4ccc(F)cc4)nn23)cc1 | 4.2 | 5.7 | 25.8 | 8.6 | 8.3 | . | . | .
Cc1ccc(C2=CN(Cc3ccccc3)CCC2=O)cc1 | -2.2 | 44.1* | -4.0 | 16.3 | -0.9 | 25.0 | 1.8 | 3.6
CC(NCC(O)COc1ccc2ccccc2c1)c1ccccc1 (stereo not drawn) | 1.7 | 46.2* | -9.8 | 0.6 | 17.6 | 18.1 | 0.4 | -5.8
Cc1cccc(C(=O)N/N=C/c2ccc[nH]2)c1 | -0.2 | -12.1 | -3.8 | -1.8 | 0.0 | . | . | .
CC(C)(C)c1ccc(OCCN2CCCC2)cc1 | -2.8 | -5.0 | 7.2 | 7.9 | 9.8 | . | . | .
COc1cc(NC(=O)c2cc3nc(C4CC4)cc(C(F)(F)F)n3n2)c(OC)cc1Cl | -1.6 | 37.6* | 4.0 | 7.9 | -9.8 | 7.1 | -1.4 | -11.4
Cc1ccc(S(=O)(=O)NN=C2CC3CCC2(C)C3(C)C)cc1 (stereo not drawn) | . | 1.8 | 1.5 | 9.9 | . | . | . | .
CCc1nc2ccc(C(=O)NCCOc3ccc(OC)cc3)cn2c1N(C)Cc1ccc(N(C)C)cc1 | . | 49.1* | 16.5 | . | . | 22.8 | -1.2 | -7.5
COc1cccc(C(=O)N2CCN(C(=O)c3ccc(-c4ccccc4)cc3)CC2)c1OC | -0.7 | 77.9* | 3.0 | 4.3 | 13.5 | 48.3 | 0.8 | 10.4
COc1ccc(C)cc1NC(=O)Nc1cccc(C(=O)O)c1 | -3.7 | -12.0 | -2.4 | 7.2 | -3.8 | . | . | .
Cc1ccc([N+](=O)[O-])c(NC(=O)COC(=O)C2CC3CCCC(C2)C3=O)c1C (stereo not drawn) | 2.1 | -4.0 | 1.6 | 5.7 | 0.6 | . | . | .
O=C(NCc1ccccc1)c1ccc(C(=O)NCc2ccccc2)cc1 | . | 47.5* | 7.5 | 2.2 | . | 0.6 | -1.2 | -11.4
O=C1C=C(c2ccc3ncccc3c2)C[C@@H](c2ccc(Cl)cc2)C1 | -5.7 | 87.1* | 10.3 | 20.2 | -1.5 | 75.3* | -0.9 | -8.1
O=C(NCCc1c[nH]c2ccccc12)C1CCCN(S(=O)(=O)c2ccccc2)C1 (stereo not drawn) | -2.1 | 45.5* | -8.2 | 7.4 | 14.9 | 40.2 | -0.2 | -15.5
CC(=O)Nc1ccc(NC=C(C#N)C#N)cc1 | -2.8 | -5.6 | -2.8 | 9.1 | -3.4 | . | . | .
COc1ccc(C(=O)N/C(=C\c2ccco2)C(=O)OCc2ccco2)cc1 | -0.3 | -6.7 | -6.7 | 9.6 | -5.6 | . | . | .
Cc1nc(CSc2ccc(Cl)cc2)cc(NCc2ccccc2)n1 | -1.0 | 46.6* | -3.5 | 10.8 | 5.2 | 19.9 | 0.3 | -1.1
O=C(CCCc1ccccc1)N1CCN(C2CCCCC2)CC1 | -2.2 | 8.0 | 0.6 | 3.3 | 11.3 | . | . | .
Cc1noc(C)c1S(=O)(=O)N(C)C[C@H]1OCCCC[C@@H](C)Oc2ccc(NS(=O)(=O)c3cn(C)cn3)cc2C(=O)N([C@H](C)CO)C[C@@H]1C | . | -11.1 | -9.6 | . | . | . | . | .
CCN1CCN(c2ccc(S(=O)(=O)N3CCOCC3)cc2NC(=O)/C=C/c2ccc(C)cc2)CC1 | -5.5 | 94.5* | 9.5 | 17.5 | 16.0 | 91.1* | 1.4 | 4.3
CCn1ncc(S(=O)(=O)Nc2cccnc2)c1C | 5.7 | -15.8 | -5.7 | 4.4 | -19.4 | . | . | .
O=C(/C=C/c1ccc(Br)cc1)NC(=S)N1CCOCC1 | -0.5 | 64.2* | -3.3 | -1.9 | -6.8 | 48.3 | 0.3 | -0.1
COc1cc2oc(=O)cc(CN(Cc3ccccc3)Cc3ccccc3)c2cc1Cl | . | 45.1* | 11.7 | . | . | 37.9 | -0.6 | -1.8
SMILES | APJ agonist | EBI2 antag | CXCR6 block | CCR6 antagonist | APJ antag | EBI2 conf | EBI2 ag | bGal counter
COc1ccc2c(CN(Cc3ccccc3)Cc3ccccc3)cc(=O)oc2c1 | . | 51.7* | 6.5 | . | . | 20.6 | -1.1 | -13.1
O=CN1CCN(C(=O)c2cc3cc(Cl)ccc3[nH]2)CC1 | 0.0 | 58.7* | -4.1 | -7.1 | 8.8 | 39.1 | -2.2 | -7.5
CC(=O)c1ccc(Nc2ccc(-c3ccccc3F)nn2)cc1 | -1.5 | 42.2* | -6.9 | 4.9 | -9.9 | 25.8 | -1.8 | -4.6
Oc1cccc2c(NC(=S)Nc3ccc(OC(F)F)cc3)cccc12 | 5.2 | 44.5* | -16.3 | 5.9 | -30.7 | 24.4 | -1.5 | -7.8
c1ccc(COc2cccc(-c3cc4nc(NCCc5ccncc5)ccn4n3)c2)cc1 | . | 46.6* | -6.5 | . | . | 31.1 | -0.9 | -11.9
O=[N+]([O-])c1cc(S(=O)(=O)Nc2ccccc2)ccc1NCc1cccnc1 | -4.0 | -3.8 | 14.4 | 33.9 | 0.7 | . | . | .
COc1ccc(Oc2nc(-c3ccncc3)nc3ccccc23)cc1 | 0.0 | 20.7 | 5.9 | 4.3 | -0.6 | . | . | .
COc1cccc(Oc2nc(-c3ccncc3)nc3ccccc23)c1 | 1.0 | 44.1* | 6.2 | 9.8 | -11.3 | 5.2 | 0.8 | 9.4
O=C(/C=C/c1ccc2c(c1)OCO2)N1CCN(c2ccc(Cl)cc2)CC1 | 2.6 | 47.5* | -2.1 | -11.9 | 1.4 | 28.6 | 1.8 | 5.5
Cc1cccc(OCC(=O)N2CCN(C(=O)COc3ccc(Cl)cc3)CC2)c1 | -3.1 | 84.4* | -7.2 | 3.3 | -0.1 | 50.3* | -1.4 | -14.9
CCN1CCN(C(=S)Nc2ccccc2Cl)CC1 | 7.4 | -8.8 | 1.1 | -4.6 | 8.2 | . | . | .
Cc1ccccc1C(=O)Nc1scc(-c2ccc(Br)cc2)c1C(=O)O | -1.3 | 3.2 | 8.0 | -5.7 | 4.2 | . | . | .
O=C(Nc1ccc([N+](=O)[O-])cc1Br)c1cc2ccccc2nc1Cl | -2.0 | 4.2 | 17.4 | 2.5 | -32.2 | . | . | .
CCOc1ccc(NC(=S)N(CCOC)C2CCN(C(C)C)CC2)cc1 | -4.4 | 53.8* | 5.1 | -15.7 | -20.1 | 22.9 | 1.9 | 5.7
O=C(Oc1ccnc2cc(Cl)ccc12)N1CCCCCC1 | -0.3 | -7.7 | 4.5 | 1.1 | 12.2 | . | . | .
COc1ccc(CCC(=O)N2CCN(C3CCCCC3)CC2)cc1 | -4.0 | 45.5* | -2.2 | 3.4 | 4.9 | 14.7 | -1.4 | -7.8
O=C(CSc1nnc(CNC(=O)c2c(F)cccc2F)o1)NCC1CCCO1 (stereo not drawn) | 5.6 | 1.0 | 2.5 | -1.4 | 16.0 | . | . | .
